Results on 22 compounds are retold here after ChEMBL document CHEMBL3992505, “Optimization of substituted imidazobenzodiazepines as novel asthma treatments” (Eur J Med Chem, 2017).

Structures are written as SMILES.

Series [1] is described as follows: Half life in human liver microsomes at 10 uM by LC-MS/MS analysis. The format is ADME, microsome.
Series [2] relates to Liver. Put plainly: Metabolic stability in mouse liver microsomes assessed as compound remaining at 10 uM after 1 hr by LC-MS/MS analysis. In kind it is ADME, microsome. In a few lines:
(§1)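 Compound stability was measured in human or mouse liver microsomes as percent remaining after 1 h. Data came from two independent experiments, each run in triplicate.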

A short description of series [3]: Cytotoxicity in human BEAS2B cells after 48 hrs by Cell-titer Glo reagent based assay. Also noted: species or system BEAS-2B. The settings on record: read-out: LD50. The procedure, abridged:
(§2)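 Cells (HEK293, HepG2 or BEAS2B) exposed to compounds at a range of concentrations for 48 h; viability read by Cell-Titer Glo luminescence. Normalized to DMSO (negative) and 3-dibutylamino-1-(4-hexyl-phenyl)-propan-1-one at 150 μM final in DMSO (positive).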

The subject of series [4] is Liver. In words: Metabolic stability in human liver microsomes assessed as compound remaining at 10 uM after 1 hr by LC-MS/MS analysis. The format is ADME, microsome. In a few lines: as §1
A short description of series [5]: Cytotoxicity in HEK293 cells after 48 hrs by Cell-titer Glo reagent based assay. The settings on record: human, read-out: LD50. The procedure, abridged: as §2
Series [6] is described as follows: (§3) Half life in mouse liver microsomes at 10 uM by LC-MS/MS analysis. The format is ADME, microsome. Conditions: liver microsomes.
Series [7] in a line: Cytotoxicity in human HepG2 cells after 48 hrs by Cell-titer Glo reagent based assay. Conditions: read-out: LD50. The procedure, abridged: as §2
Series [8] concerns Liver. The description is as §3. In kind it is ADME, microsome. Conditions: microsomes, 10 µM.
Another series has as its system Mus musculus. Put plainly: Neurotoxicity in Swiss Webster mouse assessed as induction of senorimotor impairment at 40 mg/kg, ip administered 10 mins prior to testing and measured for 3 mins at 10 to 60 mins after drug administration by rotarod method. In kind it is toxicity, organism-based. The settings on record: in vivo. The procedure, abridged: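 Swiss Webster mice, pre-trained at 15 rpm until they held on for 3 min at three consecutive sessions, were given a single i.p. dose of 40 mg/kg in 10% DMSO/40% propylene glycol/50% PBS. Rotarod at 15 rpm for 3 min at 10, 30 and 60 min after dosing. Falls before 3 min scored as fail, with time of fall recorded. N = 10, mean ± SEM. Vehicle and diazepam 5 mg/kg i.p. controls. Mice rested 2–3 days between doses.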

The nature of series [9]: Solubility of the compound in 50% PBS/40% propylene glycol/10% DMSO at 10 uM. The format is physicochemical. The settings on record: buffer.
Series [10] in a line: Solubility of the compound in PBS/1% DMSO at 10 uM. In kind it is physicochemical. Conditions: buffer. In a few lines: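 Solubility was judged at 10 μM in PBS containing 1% DMSO.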

Turning to `[2H]C([2H])([2H])Oc1ccc2c(c1)C(=O)N1CCC[C@H]1c1c(C(=O)OCC)ncn1-2`, the half-life at 10 µM was 14 h in series [1] and 5.85 h in series [6]. In addition, the Stability was found to be 85.5% in the series with Liver [2] and 92.8% in the series on Liver [4]. Moreover, the CC50 at 48 h in series [3], in series [5] and in [7] was over 400 µM in each case.
For the compound `[2H]C([2H])([2H])Oc1ccc2c(c1)C(=O)N1CCC[C@H]1c1c(C(=O)NC(C)(C)C)ncn1-2`, the half-life at 10 µM in series [1] came out at 7.15 h. Also, the results for the Stability in the series on Liver [2] and with Liver [4] were 9.4% and 95.6%, respectively. Besides, the CC50 at 48 h in series [3] is over 400 µM; in [5], over 200 µM; in [7], over 400 µM. Besides, the t1/2 in the series on Liver [8] is 21.5 h. Besides, in the series on Mus musculus, the Activity result is listed as “Toxic”.
For the compound `[2H]C([2H])([2H])Oc1ccc2c(c1)C(=O)N1CCC[C@H]1c1c(C(=O)OC)ncn1-2`, the half-life at 10 µM in series [1] was determined as 16.3 h; in series [6] it was 4.75 h. Besides, the Stability in the series on Liver [2] turned out to be 85.9%; in the series on Liver [4], 92.9%. Also, the CC50 at 48 h in series [3], in [5] and in series [7] was over 400 µM in each case. The Activity entry in the series with Mus musculus was “Toxic”.
`[2H]C([2H])([2H])Oc1ccc2c(c1)C(=O)N1CCC[C@H]1c1c(C(=O)NC3CC3)ncn1-2` registered a half-life at 10 µM in series [1] of 30 h. Also, the Stability in the series on Liver [2] is 94.1%; with Liver [4], 88.1%. The CC50 at 48 h is over 400 µM in series [3], over 200 µM in series [5] and over 400 µM in series [7]. Also, the t1/2 with Liver [8] amounted to 0.295 h.
On to `COc1ccc2c(c1)C(=O)N1CCC[C@H]1c1c(C(=O)OCC(C)C)ncn1-2`, for which the half-life at 10 µM in [1] turned out to be 2.82 h; in series [6] it was 0.325 h. The solubility result in series [9] is on record as “Insoluble”. Besides, the Stability in the series with Liver [2] is on record as 13.4%; with Liver [4], 77.8%. Also, the CC50 at 48 h in series [3] is over 200 µM; in [5], over 100 µM; in series [7] it was over 200 µM.
As for `COc1ccc2c(c1)C(=O)N1CCC[C@H]1c1c(C(=O)NC(C)(C)C)ncn1-2`, in series [1], the half-life at 10 µM worked out at 3.23 h. Besides, the Stability came to 4.2% in the series on Liver [2] and 92.8% in the series with Liver [4]. For the same compound, the figures for the CC50 at 48 h in series [3], in [5] and in series [7] were over 400 µM, over 200 µM and over 400 µM, respectively. The same compound yielded a t1/2 in the series on Liver [8] of 10.4 h.
`CC(C)(C)OC(=O)c1ncn2c1[C@@H]1CCCN1C(=O)c1cc(O)ccc1-2`: the half-life at 10 µM in series [1] was determined as 9.65 h; in series [6], 0.96 h. Moreover, the Stability in the series on Liver [2] is 46.6%; in the series on Liver [4], 90.6%. The CC50 at 48 h in series [3], in series [5] and in series [7] was over 400 µM throughout.
In the case of `CCOC(=O)c1ncn2c1[C@@H]1CCCN1C(=O)c1cc(O)ccc1-2`, the half-life at 10 µM in series [1] amounted to 11 h; in series [6], 9 h. The results for the Stability in the series on Liver [2] and with Liver [4] were 91.1% and 91.7%, respectively. The CC50 at 48 h in [3], in [5] and in series [7] was over 400 µM each time. Further, the Activity result in the series on Mus musculus was “Non-Toxic”.
Consider `[2H]C([2H])([2H])Oc1ccc2c(c1)C(=O)N1CCC[C@H]1c1c(C(=O)NCC)ncn1-2`, for which the results for the half-life at 10 µM in series [1] and in series [6] were 21.3 h and 4.55 h, respectively. The figures for the Stability in the series on Liver [2] and with Liver [4] were 94.8% and 93.5%, respectively. For the same compound, the CC50 at 48 h in series [3], in series [5] and in [7] was over 400 µM each time. Further, the Activity entry in the series on Mus musculus was “Non-Toxic”.
For the compound `[2H]C([2H])([2H])Oc1ccc2c(c1)C(=O)N1CCC[C@H]1c1c(C(=O)N(C)C)ncn1-2`, the half-life at 10 µM was 13.3 h in [1] and 24.7 h in series [6]. The Stability is given as 83.1% in the series on Liver [2] and 96.3% in the series on Liver [4]. The CC50 at 48 h in [3], in series [5] and in series [7] was over 400 µM each time. For the same compound, the Activity result in the series on Mus musculus is “Non-Toxic”.
Take `COc1ccc2c(c1)C(=O)N1CCC[C@H]1c1c(C(=O)NC3CC3)ncn1-2`: in series [1], the half-life at 10 µM turned out to be 13.1 h. In addition, the Stability in the series on Liver [2] was 91.3%; with Liver [4], 79.9%. The results for the CC50 at 48 h in [3], in series [5] and in [7] were over 400 µM, over 200 µM and over 400 µM, respectively. This compound returned a t1/2 in the series on Liver [8] of 0.222 h.
Turning to `[2H]C([2H])([2H])Oc1ccc2c(c1)C(=O)N1CCC[C@H]1c1c(C(=O)OC(C(F)(F)F)C(F)(F)F)ncn1-2`, the half-life at 10 µM in [1] is 3.4 h; in [6], 1.82 h. Besides, the solubility entry in series [9] is recorded as “Insoluble”. Also, the results for the Stability in the series on Liver [2] and with Liver [4] were 62.5% and 77.1%, respectively. The CC50 at 48 h in [3] was over 400 µM; in series [5] it was over 200 µM; in series [7], over 400 µM.
With `COC(=O)c1ncn2c1[C@@H]1CCCN1C(=O)c1cc(OC)ccc1-2`, the half-life at 10 µM was 11.1 h in series [1] and 2.15 h in series [6]. Moreover, the figures for the Stability in the series with Liver [2] and with Liver [4] were 70.3% and 89.7%, respectively. Also, the CC50 at 48 h in series [3], in [5] and in [7] was over 400 µM each time.
As to `[2H]C([2H])([2H])Oc1ccc2c(c1)C(=O)N1CCC[C@H]1c1c(C(=O)SC(C)(C)C)ncn1-2`, the solubility result in series [10] is “Insoluble”. Besides, the CC50 at 48 h in series [3] is over 100 µM; in series [5], 16.8 µM; in series [7], over 100 µM.
For `[2H]C([2H])([2H])Oc1ccc2c(c1)C(=O)N1CCC[C@H]1c1c(C(=O)OCC(C)C)ncn1-2`, the half-life at 10 µM worked out at 3.35 h in [1] and 0.448 h in [6]. Besides, the results for the Stability in the series with Liver [2] and in the series with Liver [4] were 22.4% and 78.7%, respectively. The CC50 at 48 h in [3] was over 200 µM; in series [5], over 100 µM; in [7], over 200 µM. In the series on Mus musculus, the Activity result is recorded as “Toxic”.
In the case of `CCNC(=O)c1ncn2c1[C@@H]1CCCN1C(=O)c1cc(OC)ccc1-2`, the half-life at 10 µM in [1] turned out to be 12.2 h. In addition, the Stability in the series on Liver [2] turned out to be 50.1%; with Liver [4] it was 90.7%. The CC50 at 48 h in series [3], in series [5] and in [7] was over 400 µM throughout. Also, the t1/2 in the series with Liver [8] is 4.72 h.
As for `[2H]C([2H])([2H])Oc1ccc2c(c1)C(=O)N1CCC[C@H]1c1c(C(=O)NC)ncn1-2`, the figures for the half-life at 10 µM in series [1] and in series [6] were 23.9 h and 1.29 h, respectively. Also, the Stability with Liver [2] stood at 56.8%; with Liver [4], 94.9%. For the same compound, the CC50 at 48 h in series [3] is over 400 µM; in [5] it was over 100 µM; in series [7], over 400 µM.
In the case of `[2H]C([2H])([2H])Oc1ccc2c(c1)C(=O)N1CCC[C@H]1c1c(C(=O)O)ncn1-2`, the half-life at 10 µM turned out to be 5.6 h in series [1] and 4.71 h in [6]. Further, the Stability with Liver [2] and with Liver [4] was 84.6% in each case. Moreover, the CC50 at 48 h in series [3], in series [5] and in series [7] was over 400 µM throughout. In the series on Mus musculus, the Activity result is “Non-Toxic”.
For `CNC(=O)c1ncn2c1[C@@H]1CCCN1C(=O)c1cc(OC)ccc1-2`, the half-life at 10 µM turned out to be 16.3 h in series [1] and 1.08 h in [6]. The Stability is listed as 54.3% with Liver [2] and 93.8% with Liver [4]. The CC50 at 48 h is over 400 µM in [3], over 100 µM in [5] and over 400 µM in series [7]. Moreover, the Activity entry in the series with Mus musculus is listed as “Toxic”.
As to `COc1ccc2c(c1)C(=O)N1CCC[C@H]1c1c(C(=O)O)ncn1-2`, the half-life at 10 µM in series [1] worked out at 1.33 h; in series [6], 1.22 h. Further, the Stability in the series with Liver [2] is reported as 52.9%; in the series with Liver [4], 56.1%. The CC50 at 48 h in series [3], in [5] and in series [7] was over 400 µM each time.
Consider `[2H]C([2H])([2H])Oc1ccc2c(c1)C(=O)N1CCC[C@H]1c1c(C(=O)OC(C)(C)C)ncn1-2`, for which the half-life at 10 µM in series [1] came to 16.9 h; in series [6], 0.428 h. Further, the Stability in the series with Liver [2] is recorded as 17.6%; in the series on Liver [4] it was 91.9%. The CC50 at 48 h was over 200 µM in series [3], over 100 µM in [5] and over 400 µM in [7].
`CCOC(=O)c1ncn2c1[C@@H]1CCCN1C(=O)c1cc(OC)ccc1-2`: the values for the Stability with Liver [2] and in the series with Liver [4] were 85.4% and 99.1%, respectively. Besides, the CC50 at 48 h in series [3], in series [5] and in series [7] was over 400 µM throughout. The compound further yielded a half-life at 10 µM in [6] of 5.3 h.
